From ChEMBL document CHEMBL4411293, “Development of alkyl glycerone phosphate synthase inhibitors: Structure-activity relationship and effects on ether lipids and epithelial-mesenchymal transition in cancer cells” (Eur J Med Chem, 2019)
One block for each compound: values may come before it. Active and inactive are the calls of the source. No cut-off for these calls is given here.

Tests used:
[1] = biological target: Alkyldihydroxyacetonephosphate synthase, peroxisomal (Homo sapiens) (UniProt O00116); experiment: Binding affinity to AGPS (unknown origin) assessed as change in melting temperature at 180 uM by ThermoFAD assay
How it was run: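 ThermoFAD: 5 µM Cavia porcellus AGPS with 180 µM compound in 50 mM HEPES pH 7.5, 50 mM NaCl, 5% glycerol; heated 25–70 °C, FAD fluorescence read every 0.2 °C (excitation 485 nm) to give unfolding temperature shift; triplicate, SD within ±0.5 °C.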

[2] = Cytotoxicity against human MeT-5A cells at 100 uM after 24 hrs by MTS assay; format: cell-based
How it was run: (§1)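 Cells seeded at 20x10^3 per well; compound added 24 h later at 50, 100 or 250 µM; after further 24 h MTS reagent added and absorbance read at 490 nm; PC-3 and MDA-MB-231 in DMEM, MeT5A in M199, each with 10% FBS, 37 °C, 5% CO2; three independent experiments, 8 measurements total, mean ± SEM.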

[3] = Down regulation of phospholipids in human 231MFP cells at 500 uM after 24 hrs by LC-MS/MS analysis relative to control; format: functional
How it was run: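 231MFP cells kept serum-free 24 h, then treated 24 h at 500 µM versus DMSO; lipids extracted in chloroform/methanol/PBS (2:1:1) with C12:0 dodecylglycerol and pentadecanoic acid internal standards; reverse-phase C5 LC, ESI triple-quadrupole MS/MS with SRM quantitation; mean ± SD.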

[4] = Cytotoxicity against human 231MFP cells assessed as cell survival at 500 uM after 48 hrs by MTS assay relative to control; format: cell-based; conditions: read-out: Activity
How it was run: (§2)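 231MFP cells preincubated with compound (500 µM) or DMSO, then seeded into serum-free survival assay; survival read after 24 and 48 h relative to matched DMSO controls.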

[5] = Cytotoxicity against human 231MFP cells assessed as cell survival at 500 uM after 24 hrs by MTS assay relative to control; format: cell-based; conditions: read-out: Activity; how it was run: as §2
[6] = Cytotoxicity against human MeT-5A cells at 250 uM after 24 hrs by MTS assay; format: cell-based; how it was run: as §1
[7] = Antimigratory activity in human 231MFP cells at 500 uM after 6 hrs by transwell assay relative to control; format: functional
How it was run: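 Transwell chambers coated with collagen; 231MFP cells preincubated with compound or DMSO vehicle before seeding into serum-free migration assay; migration rate read after 6 h versus vehicle control; mean ± SD, n = 3–4 per group.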

MDA-MB-231 [8] = experiment: Modulation of epithelial-mesenchymal transition in human MDA-MB-231 cells assessed as upregulation of E-cadherin mRNA expression at 50 to 100 uM after 24 hrs by qRT-PCR analysis; format: functional, cell-based
How it was run: (§3)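 PC-3 and MDA-MB-231 cells in DMEM/10% FBS treated 24 h at 50 and 100 µM, DMSO vehicle as control; E-cadherin, Snail and MMP2 transcripts quantified by RT-PCR; mean of at least four independent experiments.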

MDA-MB-231 [9] = experiment: Modulation of epithelial-mesenchymal transition in human MDA-MB-231 cells assessed as down regulation of MMP2 mRNA expression at 50 to 100 uM after 24 hrs by qRT-PCR analysis; format: functional, cell-based; how it was run: as §3
MDA-MB-231 [10] = experiment: Modulation of epithelial-mesenchymal transition in human MDA-MB-231 cells assessed as down regulation of snail mRNA expression at 50 to 100 uM after 24 hrs by qRT-PCR analysis; format: functional, cell-based; how it was run: as §3
[11] = Reduction in cell survival in human 231MFP cells; format: functional
[12] = Reduction in cell migration rate in human 231MFP cells; format: functional; design: scale not given: the % may be the effect or the level left
PC-3 [13] = experiment: Modulation of epithelial-mesenchymal transition in human PC3 cells assessed as upregulation of E-cadherin mRNA expression at 50 to 100 uM after 24 hrs by qRT-PCR analysis; format: functional, cell-based; how it was run: as §3
[14] = Antimigratory activity in human 231MFP cells at 500 uM after 8 hrs by transwell assay relative to control; format: functional
PC-3 [15] = experiment: Modulation of epithelial-mesenchymal transition in human PC3 cells assessed as down regulation of MMP2 mRNA expression at 50 to 100 uM after 24 hrs by qRT-PCR analysis; format: functional, cell-based; how it was run: as §3
PC-3 [16] = experiment: Modulation of epithelial-mesenchymal transition in human PC3 cells assessed as down regulation of snail mRNA expression at 50 to 100 uM after 24 hrs by qRT-PCR analysis; format: functional, cell-based; how it was run: as §3
PC-3 [17] = experiment: Antiproliferative activity against human PC3 cells at 250 uM after 24 hrs by MTS assay; format: functional, cell-based; how it was run: as §1
[18] = biological target: Alkyldihydroxyacetonephosphate synthase, peroxisomal (Homo sapiens) (UniProt O00116); experiment: Inhibition of AGPS (unknown origin) using palmitoyl-DHAP as substrate in presence of [1-14C]hexadecanol by radioactivity based enzymatic assay
MDA-MB-231 [19] = experiment: Modulation of epithelial-mesenchymal transition in human MDA-MB-231 cells transfected with AGPS-siRNA assessed as upregulation of E-cadherin mRNA expression at 100 uM after 24 hrs by qRT-PCR analysis; format: functional, cell-based
How it was run: (§4)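 MDA-MB-231 cells transfected with AGPS siRNAs (100 pmol total, RNAiMAX) or scramble; 24 h later given compound at 100 µM final or DMSO without detaching, harvested 24 h after that; AGPS, E-cadherin, Snail and MMP2 transcripts by RT-PCR; mean of five independent experiments.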

MDA-MB-231 [20] = experiment: Antiproliferative activity against human MDA-MB-231 cells at 100 uM after 24 hrs by MTS assay; format: functional, cell-based; how it was run: as §1
MDA-MB-231 [21] = experiment: Antiproliferative activity against human MDA-MB-231 cells at 250 uM after 24 hrs by MTS assay; format: functional, cell-based; how it was run: as §1
MDA-MB-231 [22] = experiment: Modulation of epithelial-mesenchymal transition in human MDA-MB-231 cells transfected with AGPS-siRNA assessed as down regulation of MMP2 mRNA expression at 100 uM after 24 hrs by qRT-PCR analysis; format: functional, cell-based; how it was run: as §4
PC-3 [23] = experiment: Antiproliferative activity against human PC3 cells at 100 uM after 24 hrs by MTS assay; format: functional, cell-based; how it was run: as §1
MDA-MB-231 [24] = experiment: Modulation of epithelial-mesenchymal transition in human MDA-MB-231 cells transfected with AGPS-siRNA assessed as down regulation of snail mRNA expression at 100 uM after 24 hrs by qRT-PCR analysis; format: functional, cell-based; how it was run: as §4

Chain of Alkyldihydroxyacetonephosphate synthase, peroxisomal (Homo sapiens) (O00116 whole entry): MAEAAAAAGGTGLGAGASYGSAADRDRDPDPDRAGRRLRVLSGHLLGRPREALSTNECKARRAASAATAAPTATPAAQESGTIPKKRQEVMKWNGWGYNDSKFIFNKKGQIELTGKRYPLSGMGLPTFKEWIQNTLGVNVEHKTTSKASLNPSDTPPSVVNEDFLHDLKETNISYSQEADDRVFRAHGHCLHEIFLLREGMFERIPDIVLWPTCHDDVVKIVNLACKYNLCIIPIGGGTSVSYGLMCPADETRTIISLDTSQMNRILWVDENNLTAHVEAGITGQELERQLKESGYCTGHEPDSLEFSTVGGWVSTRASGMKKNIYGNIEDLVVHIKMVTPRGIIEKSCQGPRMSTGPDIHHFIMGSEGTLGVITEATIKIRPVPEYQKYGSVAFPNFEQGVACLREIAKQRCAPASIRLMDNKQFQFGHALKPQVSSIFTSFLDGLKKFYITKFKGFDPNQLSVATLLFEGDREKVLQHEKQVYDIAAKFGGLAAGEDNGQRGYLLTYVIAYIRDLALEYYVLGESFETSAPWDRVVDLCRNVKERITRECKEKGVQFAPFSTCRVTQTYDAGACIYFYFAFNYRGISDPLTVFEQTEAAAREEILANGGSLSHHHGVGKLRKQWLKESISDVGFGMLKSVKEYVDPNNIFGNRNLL

ΔTm [1]: 0 °C
SMILES: O=C(/C=C/c1ccccc1F)NCc1ccc2[nH]c(=O)[nH]c2c1

ΔTm [1]: 4 °C
SMILES: CC(CC(=O)NCc1ccc2[nH]c(=O)[nH]c2c1)c1ccc(F)cc1 (stereo unspecified)

SMILES: CC(CC(=O)NCc1ccc2[nH]c(=O)[nH]c2c1)c1c(F)cccc1F (stereo in doubt; 2i) [listing 1 of 2 here]
Activity [2]: Non-Toxic | Activity [3]: 50 - 70% | viability at 48 h, 500 µM [4]: 57% | viability at 24 h, 500 µM [5]: 44% | Activity [6]: Non-Toxic | Activity [7]: 78%

ΔTm [1]: 3.5 °C
SMILES: CC(CC(=O)NCc1ccc2[nH]c(=O)[nH]c2c1)c1ccccc1F (stereo unspecified)
Activity (MDA-MB-231 [8]): Active | Activity (MDA-MB-231 [9]): Active | Activity (MDA-MB-231 [10]): Active | Activity [11]: 50% | Activity [12]: 48% | Activity (PC-3 [13]): Active | Activity [14]: 48% | Activity (PC-3 [15]): Active | Activity (PC-3 [16]): Active

ΔTm [1]: 0 °C
SMILES: COc1ccccc1C(C)CC(=O)NCc1ccc2[nH]c(=O)[nH]c2c1 (stereo unspecified)

ΔTm [1]: 5 °C | inhibition [18]: Active
SMILES: CC(CC(=O)NCc1ccc2[nH]c(=O)[nH]c2c1)c1c(F)cccc1F (stereo in doubt; 2i) [listing 2 of 2 here]
Activity (PC-3 [17]): Active | Activity (MDA-MB-231 [8]): Active | Activity (MDA-MB-231 [19]): Active | Activity (MDA-MB-231 [9]): Active | Activity (MDA-MB-231 [10]): Active | Activity (MDA-MB-231 [20]): inactive | Activity (MDA-MB-231 [21]): Active | Activity (MDA-MB-231 [22]): Active | Activity (PC-3 [13]): Active | Activity (PC-3 [15]): Active | Activity (PC-3 [23]): inactive | Activity (MDA-MB-231 [24]): Active | Activity (PC-3 [16]): Active

ΔTm [1]: 3 °C
SMILES: C[C@H](CC(=O)NCc1ccc2[nH]c(=O)[nH]c2c1)c1c(F)cccc1F

ΔTm [1]: 3 °C
SMILES: CC(Cc1ccccc1F)C(=O)NCc1ccc2[nH]c(=O)[nH]c2c1 (stereo unspecified)

ΔTm [1]: 3 °C
SMILES: Cc1ccccc1C(C)CC(=O)NCc1ccc2[nH]c(=O)[nH]c2c1 (stereo unspecified)

ΔTm [1]: 0 °C | inhibition [18]: inactive
SMILES: CC(CC(=O)NCc1ccc2[nH]cnc2c1)c1c(F)cccc1F (stereo unspecified)
Activity (MDA-MB-231 [8]): inactive | Activity (MDA-MB-231 [9]): inactive | Activity (MDA-MB-231 [10]): inactive | Activity (PC-3 [13]): inactive | Activity (PC-3 [15]): inactive | Activity (PC-3 [16]): inactive

ΔTm [1]: 0 °C
SMILES: C/C(=C\C(=O)NCc1ccc2[nH]c(=O)[nH]c2c1)c1ccccc1F

ΔTm [1]: 3 °C
SMILES: CC(CC(=O)NCc1ccc2[nH]c(=O)[nH]c2c1)c1cccc(F)c1 (stereo unspecified)

ΔTm [1]: 3.5 °C
SMILES: CC(CC(=O)NCc1ccc2[nH]c(=O)[nH]c2c1)c1ccccc1Cl (stereo unspecified)

ΔTm [1]: 1 °C
SMILES: CCC(CC(=O)NCc1ccc2[nH]c(=O)[nH]c2c1)c1ccccc1F (stereo unspecified)

ΔTm [1]: 3.5 °C
SMILES: CC(CC(=O)NCc1ccc2[nH]c(=O)[nH]c2c1)c1ccccc1Br (stereo unspecified)

ΔTm [1]: 2 °C
SMILES: C/C(=C\c1ccccc1F)C(=O)NCc1ccc2[nH]c(=O)[nH]c2c1

ΔTm [1]: 0 °C
SMILES: CC(CC(=O)Nc1ccc2[nH]c(=O)[nH]c2c1)c1c(F)cccc1F (stereo unspecified)

ΔTm [1]: 6 °C
SMILES: CC(CC(=O)NCc1ccc2[nH]c(=O)[nH]c2c1)c1c(F)cccc1F (single isomer, unassigned; (+))

ΔTm [1]: 3.5 °C
SMILES: CC(CC(=O)NCc1ccc2[nH]c(=O)[nH]c2c1)c1ccc(F)cc1F (stereo unspecified)

ΔTm [1]: 1.5 °C
SMILES: CC(CC(=O)NCc1ccc2[nH]c(=O)[nH]c2c1)c1ccccc1 (stereo unspecified)

ΔTm [1]: 0 °C | inhibition [18]: inactive
SMILES: O=C(CC(c1ccccc1)c1ccccc1F)NCc1ccc2[nH]c(=O)[nH]c2c1 (stereo unspecified)

ΔTm [1]: 1 °C | inhibition [18]: inactive
SMILES: CC(C(=O)NCc1ccc2[nH]c(=O)[nH]c2c1)c1c(F)cccc1F (stereo unspecified)

ΔTm [1]: 0 °C
SMILES: O=C(CCc1ccccc1F)NCc1ccc2[nH]c(=O)[nH]c2c1

ΔTm [1]: 0 °C
SMILES: CC(CC(=O)NCc1ccc2ncc(=O)[nH]c2c1)c1c(F)cccc1F (stereo unspecified)
